Bioassay records as filed in PubChem BioAssay.
The entries come from a sample that favours hits as a whole.
KDM4C inh = inhibitors of GASC-1 (KDM4C) histone demethylase, primary screen, biochemical, single concentration HTS | Lysine-specific demethylase 4C (Homo sapiens), Q9H3R0 | GST-KDM4C 2-372, H3K9me3 peptide, LANCE TR-FRET | inhibition, % at 12.5 µM | hit rate 0.15% among 96,000 | AID 720574, 2013;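 active means mean replicate inhibition above about 25%, with at least 55% of replicates also reaching it, limit read from the data, passing the limit was not always enough; inconclusive means only one of those two conditions met; inactive means neither condition met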
Target sequence (Q9H3R0 2-372 limits assumed): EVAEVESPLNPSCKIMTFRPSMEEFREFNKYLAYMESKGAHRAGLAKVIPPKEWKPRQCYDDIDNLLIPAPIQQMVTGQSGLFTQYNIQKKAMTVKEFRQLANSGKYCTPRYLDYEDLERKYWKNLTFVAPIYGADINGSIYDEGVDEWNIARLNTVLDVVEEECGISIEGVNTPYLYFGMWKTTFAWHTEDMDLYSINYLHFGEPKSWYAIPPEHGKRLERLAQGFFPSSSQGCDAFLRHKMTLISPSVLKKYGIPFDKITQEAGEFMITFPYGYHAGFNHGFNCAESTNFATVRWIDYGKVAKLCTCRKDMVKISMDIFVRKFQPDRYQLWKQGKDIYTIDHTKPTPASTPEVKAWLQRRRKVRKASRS
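Assay system: GST-GASC-1 enzyme fragment 2-372 | Amount: 10 nM enzyme | Medium: HEPES buffer, pH 7.5, plus ascorbate | Reagent: H3K9me3 peptide substrate, Fe(II), 2-oxoglutarate | Doses: Single-point compound screen | Incubation: 30 min demethylation and 1 h detection at room temperature | Measured by: LANCE TR-FRET, excitation 340 nm, emissions 618 and 671 nm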
T cruzi growth-1 = T. cruzi intracellular proliferation inhibitors, primary screen, cell-based, beta-gal Tulahuen parasites, NIH3T3 host, luminescence; T. cruzi beta-gal in NIH3T3, GalScreen luminescence, 90 h; inhibition, % at 8.34 µM; hit rate 5.9% among 77,000; AID 624255, 2012;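 active means mean inhibition above about 93%, with at least 55% of replicates each passing it, limit read from the data, passing the limit was not always enough; inconclusive means only one of those two conditions holds; inactive means neither condition holds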
IDH1 mut inh = inhibitors of IDH1 R132H reductase, primary screen, biochemical, plate reader, single point | diaphorase/resazurin fluorescence, 60 min | inhibition, % at 10 µM | hit rate 0.18% among 70,000 | AID 624101, 2012; in the data active means inhibition above about 34%; inconclusive means no clear call, values can overlap the other calls; inactive means below about 11%;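 further: 0% = DMSO and 100% = no enzyme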
T cruzi growth-2 = T. cruzi intracellular proliferation inhibitors, confirmation, cell-based, NIH3T3 host, beta-gal parasite, luminescence, cherry-pick. hit rate 72% among 5,600. AID 651739, 2012. shares compounds with T cruzi growth-1. inhibition, % at 8.35 µM. T. cruzi beta-gal in NIH3T3, GalScreen luminescence, 90 h;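 active means mean replicate inhibition above about 95% and at least 55% of replicates individually reaching it, limit read from the data; inconclusive means only one of the two criteria is met; inactive means neither criterion is met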
T cruzi growth-3 = inhibitors of intracellular T. cruzi replication, confirmation, NIH3T3 host cells, beta-gal parasites, cherry-pick, set 2; hit rate 21% among 5,600; shares compounds with T cruzi growth-1; T. cruzi beta-gal in NIH3T3, GalScreen luminescence, 90 h; inhibition, % at 2.09 µM; AID 651740, 2012;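 active means mean inhibition above about 95%, with at least 55% of replicates also reaching it, limit read from the data; inconclusive means meets just one of the two conditions; inactive means meets neither condition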;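 further: plate controls were neutral control median for no effect and positive control median for full effect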
NIH3T3 tox = cytotoxicity in mouse NIH/3T3 fibroblasts, confirmation, cytotoxicity control for T. cruzi proliferation inhibitor project, cell-based, cherry-pick, single point | NIH/3T3 viability, CellTiter-Glo ATP luminescence, 90 h | AID 651742, 2012 | shares compounds with T cruzi growth-1 | cytotoxicity (signal decrease), % at 8.35 µM | hit rate 14% among 5,600;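 active means mean signal decrease across replicates above about 35% based on untreated-well scatter, with enough replicates individually passing, limit read from the data; inconclusive means no rule stated though some were filed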;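 further: 0% = median of neutral control wells and 100% = median of positive control wells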
NIH3T3 tox 2 = NIH/3T3 fibroblast cytotoxicity, confirmation, cytotoxicity control, cell-based, cherry-pick, single point, set 2 | shares compounds with T cruzi growth-1 | AID 651744, 2012 | NIH/3T3 viability, CellTiter-Glo ATP luminescence, 90 h | hit rate 56% among 5,600 | inhibition, % at 24.9 µM;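 active means mean loss of cell viability signal at or above a set limit, and enough replicates individually reaching it; inconclusive means meets only the mean limit or only the replicate share; inactive means meets neither condition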;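 further: 0% = median of neutral control wells and 100% = median of positive control wells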
The depositor's hits bear a star; ? = inconclusive; . = not tested or not shown; + = active, no number.

SMILES	KDM4C inh	T cruzi growth-1	IDH1 mut inh	T cruzi growth-2	T cruzi growth-3	NIH3T3 tox	NIH3T3 tox 2
C[C@@H]1CN([C@H](C)CO)C(=O)c2cc(NS(=O)(=O)c3ccccc3)ccc2O[C@@H](C)CCCCO[C@@H]1CN(C)S(=O)(=O)c1ccc(Cl)cc1	0	?	-3	.	.	.	.
O=C(c1cccnc1)N1CCCCN2[C@H](CO)[C@@H](c3ccc(C#Cc4cccnc4)cc3)[C@H]2C1	0	19	.	.	.	.	.
CC(C)CC#Cc1cnc2c(c1)C(=O)N([C@H](C)CO)C[C@H](C)[C@@H](CN(C)Cc1ccc(C(=O)O)cc1)O2	1	-8	0	.	.	.	.
C[C@H]1CN([C@@H](C)CO)C(=O)c2cc(C#Cc3cccnc3)cnc2O[C@H]1CN(C)Cc1cccnc1	-2	8	.	.	.	.	.
C[C@H](CO)N1C[C@H](C)[C@@H](CN(C)S(=O)(=O)c2ccc(Cl)cc2)OCCCC[C@H](C)Oc2ccc(NS(=O)(=O)c3ccc(F)cc3)cc2C1=O	0	98	.	.	.	.	.
Cc1ccc(-c2ccccc2[C@@H]2[C@H](C#N)N(S(C)(=O)=O)[C@H]2CO)cc1	-1	.	.	.	.	.	.
COc1ccc2c3c(n(C)c2c1)[C@@H](CO)N(C(=O)C1CCOCC1)CC31CCN(C)CC1	0	.	.	.	.	.	.
COc1ccc(S(=O)(=O)N(C)C[C@H]2OCCCC[C@H](C)Oc3ccc(NS(=O)(=O)c4ccc(Cl)cc4)cc3C(=O)N([C@@H](C)CO)C[C@H]2C)cc1	-2	.	.	.	.	.	.
CCOc1ccc2nc(SCC(=O)Nc3ccc(Br)cc3Cl)sc2c1	.	.	0	.	.	.	.
CC(C)(O)C#Cc1ccc([C@H]2[C@@H](CO)N3CCCCN(C(=O)c4cccc(F)c4)C[C@H]23)cc1	0	110*	.	36	-22	-1	5
C[C@H](CO)N1C[C@H](C)[C@@H](CN(C)C(=O)Nc2ccc(F)cc2)Oc2ccc(NS(C)(=O)=O)cc2CC1=O	-1	16	0	.	.	.	.
COc1cccc(S(=O)(=O)N(C)C[C@@H]2Oc3ncc(C#Cc4ccc(C(F)(F)F)cc4)cc3C(=O)N([C@H](C)CO)C[C@@H]2C)c1	-1	103*	.	96*	113*	32	31*
COc1ccc(NC(=O)Nc2ccc3c(c2)C(=O)N([C@H](C)CO)C[C@H](C)[C@@H](CN(C)S(=O)(=O)c2ccc(Cl)cc2)OCCCC[C@H](C)O3)cc1	0	115*	-2	104*	86	-5	2
COc1ccc(CN(C)C[C@@H]2OCCCC[C@H](C)Oc3ccc(NC(=O)Nc4ccc(C(F)(F)F)cc4)cc3C(=O)N([C@@H](C)CO)C[C@H]2C)cc1	.	69	-1	.	.	.	.
C[C@H](CO)N1C[C@H](C)[C@@H](CN(C)C)OCCCC[C@H](C)Oc2ccc(NC(=O)Nc3ccc(F)cc3)cc2C1=O	1	8	-1	.	.	.	.
C[C@@H]1CN([C@@H](C)CO)C(=O)c2cc(NS(=O)(=O)c3ccc(Cl)cc3)ccc2O[C@@H](C)CCCCO[C@H]1CN(C)Cc1ccccc1	-1	109*	4	109*	107*	17	88*
CC(C)CC#Cc1ccc2c(c1)O[C@H](CN(C)C(=O)Nc1ccccc1)[C@H](C)CN([C@H](C)CO)S2(=O)=O	-1	126*	2	100*	107*	-10	106*
CCC(=O)Nc1ccc2c(c1)OC[C@@H](C)N(Cc1ccccc1F)C[C@@H](C)[C@H](OC)CN(C)C2=O	15	32	0	.	.	.	.
COCC(=O)N(C)C[C@@H]1Oc2cc(C#CC(C)C)ccc2S(=O)(=O)N([C@@H](C)CO)C[C@H]1C	2	2	-2	.	.	.	.
COc1ccccc1C#Cc1ccc2c(c1)[C@H]1[C@H](CCN1C(=O)c1ccncc1)[C@@H](CO)N2	0	.	.	.	.	.	.
COc1cccc(-c2ccc3c(c2)O[C@H](CN(C)C(=O)C2CC2)[C@@H](C)CN([C@@H](C)CO)S3(=O)=O)c1	-1	81	.	.	.	.	.
N#Cc1ccc(-c2ccc3c(c2)[C@H]2[C@H](CCN2C(=O)C2CC2)[C@H](CO)N3)cc1	-2	93	.	.	.	.	.
COc1ccc(-c2cnc3c(c2)C(=O)N([C@H](C)CO)C[C@H](C)[C@H](CN(C)C(=O)Cc2cccnc2)O3)cc1	.	.	0	.	.	.	.
COc1ccc(NC(=O)Nc2ccc3c(c2)C(=O)N([C@H](C)CO)C[C@@H](C)[C@@H](CN(C)S(=O)(=O)c2ccc(Cl)cc2)OCCCC[C@@H](C)O3)cc1	-2	.	-1	.	.	.	.
CC(C)CC#Cc1ccc2c(c1)O[C@@H](CN(C)S(=O)(=O)c1cccc(F)c1)[C@@H](C)CN([C@@H](C)CO)S2(=O)=O	.	121*	3	91	112*	26	105*
SMILES	KDM4C inh	T cruzi growth-1	IDH1 mut inh	T cruzi growth-2	T cruzi growth-3	NIH3T3 tox	NIH3T3 tox 2
Cc1noc(C)c1S(=O)(=O)Nc1ccc2c(c1)CC(=O)N([C@@H](C)CO)C[C@@H](C)[C@H](CN(C)Cc1ccc(Oc3ccccc3)cc1)O2	2	?	0	109*	89	-25	104*
COc1ccc(CN(C)C[C@@H]2OCCCC[C@@H](C)Oc3ccc(NC(=O)Nc4ccc(C(F)(F)F)cc4)cc3C(=O)N([C@H](C)CO)C[C@@H]2C)cc1	.	?	.	97*	108*	7	29*
C[C@@H]1CN([C@@H](C)CO)C(=O)c2cc(NC(=O)CCCCCC(=O)Nc3ccccc3N)ccc2O[C@H]1CN(C)S(=O)(=O)c1cccs1	1	42	-1	.	.	.	.
COc1ccc(CN2C[C@@H](C)[C@H](OC)CN(C)C(=O)c3ccc(NC(=O)c4nc5ccccc5s4)cc3OC[C@@H]2C)cc1	0	102*	0	115*	79	-3	-38
C[C@@H]1CN([C@H](C)CO)C(=O)c2cccc(NC(=O)Nc3ccccc3)c2O[C@H]1CN(C)S(=O)(=O)c1cn(C)cn1	3	-13	-1	.	.	.	.
C[C@@H]1CN([C@@H](C)CO)C(=O)c2cc(C#Cc3cccc(F)c3)cnc2O[C@H]1CN(C)CC1CCOCC1	-1	22	-4	.	.	.	.
CC(C)C#Cc1ccc2c(c1)O[C@H](CN(C)C(=O)c1ccccn1)[C@H](C)CN([C@@H](C)CO)S2(=O)=O	3	-9	1	.	.	.	.
COc1ccc(-c2ccc3c(c2)O[C@H](CN(C)C(=O)c2ccccc2F)[C@H](C)CN([C@@H](C)CO)S3(=O)=O)cc1	1	86	2	.	.	.	.
C[C@H]1CN([C@@H](C)CO)C(=O)c2cccc(NC(=O)Nc3ccc4c(c3)OCO4)c2O[C@@H]1CN(C)Cc1ccc(C(=O)O)cc1	4	18	.	.	.	.	.
